Measurements as given in ChEMBL document CHEMBL5236602, “Synthesis and Characterization of NUC-7738, an Aryloxy Phosphoramidate of 3'-Deoxyadenosine, as a Potential Anticancer Agent” (J Med Chem, 2022).
The source made the active and inactive calls. The calls are words filed in the database; no cut-off is given here.

Assays:
NCI-H929 [1] = experiment: Cytotoxicity against human NCI-H929 cells assessed as maximum cell growth inhibition incubated for 72 hrs by MTS assay relative to control; type: functional
Method in brief: (§1)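 Cells from the 20-line panel were seeded the day before dosing, then exposed to compound for 72 h. MTS was added, followed by 4 h at 37 °C, and absorbance was read. Nine serial 3.16-fold dilutions were tested, top 198 μM, in duplicate. MI% is the maximum inhibitory effect across the tested concentration range.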

HEL 92.1.7 [2] = experiment: Cytotoxicity against human HEL 92.1.7 cells assessed as maximum cell growth inhibition incubated for 72 hrs by MTS assay relative to control; type: functional; method in brief: as §1
MV4-11 = experiment: Cytotoxicity against human MV4-11 cells assessed as cell death incubated for 72 hrs by MTS assay; type: functional; details: read-out: LC50 (the source's name)
Method in brief: (§2)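 Contracted MTS assay. Cells seeded the day before treatment and exposed 72 h to nine serial concentrations (3.16-fold steps, top 198 μM), tested in duplicate. MTS added, then 4 h at 37 °C and absorbance read. LC50 is the concentration killing 50% of cells. MI% is the maximum inhibition over the tested range.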

BXPC-3 [3] = experiment: Cytotoxicity against human BXPC-3 cells assessed as cell death incubated for 72 hrs by MTS assay; type: functional; details: read-out: LC50 (the source's name); method in brief: as §2
RPMI-8226 = experiment: Cytotoxicity against human RPMI-8226 cells assessed as maximum cell growth inhibition incubated for 72 hrs by MTS assay relative to control; type: functional; method in brief: as §1
MOLT-4 [4] = experiment: Cytotoxicity against human MOLT-4 cells assessed as maximum cell growth inhibition incubated for 72 hrs by MTS assay relative to control; type: functional; method in brief: as §1
Z-138 [5] = experiment: Cytotoxicity against human Z138 cells assessed as cell death incubated for 72 hrs by MTS assay; type: functional; details: read-out: LC50 (the source's name); method in brief: as §2
MCF7 [6] = experiment: Cytotoxicity against human MCF7 cells assessed as cell death incubated for 72 hrs by MTS assay; type: functional; details: read-out: LC50 (the source's name); method in brief: as §2
K562 [7] = experiment: Cytotoxicity against human K562 cells assessed as cell death incubated for 72 hrs by MTS assay; type: functional; details: read-out: LC50 (the source's name); method in brief: as §2
HT-29 [8] = experiment: Cytotoxicity against human HT-29 cells assessed as maximum cell growth inhibition incubated for 72 hrs by MTS assay relative to control; type: functional; method in brief: as §1
RL [9] = experiment: Potency index, ratio of 3'-Deoxyadenosine LC50 to test compound LC50 for cytotoxicity against human RL cells assessed as cell death incubated for 72 hrs by MTS assay; type: functional
[10] = Metabolic stability in pooled cryopreserved human hepatocytes assessed as intrinsic clearance measured per 10^6 cells at 1 uM incubated for 60 mins by HPLC-MS/MS analysis; type: ADME, cell-based, Hepatocyte; details: 1 h
Method in brief: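 Pooled cryopreserved human hepatocytes were thawed, washed and resuspended in Krebs–Henseleit buffer, pH 7.3. Compound was added at 1 μM final and incubated 0 and 60 min at 37 °C/5% CO2. Reactions were stopped with acetonitrile, centrifuged, and the supernatant analysed by HPLC-MS/MS.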

[11] = Cytotoxicity against human HS 445 cells assessed as maximum cell growth inhibition incubated for 72 hrs by MTS assay relative to control; type: functional; method in brief: as §1
THP-1 = experiment: Cytotoxicity against human THP-1 cells assessed as cell death incubated for 72 hrs by MTS assay; type: functional; details: read-out: LC50 (the source's name); method in brief: as §2
MCF7 [12] = experiment: Cytotoxicity against human MCF7 cells assessed as maximum cell growth inhibition incubated for 72 hrs by MTS assay relative to control; type: functional; method in brief: as §1
RL [13] = experiment: Cytotoxicity against human RL cells assessed as maximum cell growth inhibition incubated for 72 hrs by MTS assay relative to control; type: functional; method in brief: as §1
HepG2 [14] = experiment: Cytotoxicity against human HepG2 cells assessed as cell death incubated for 72 hrs by MTS assay; type: functional; details: read-out: LC50 (the source's name); method in brief: as §2
CCRF-CEM [15] = experiment: Potency index, ratio of 3'-Deoxyadenosine LC50 to test compound LC50 for cytotoxicity against human CCRF-CEM cells assessed as cell death incubated for 72 hrs by MTS assay; type: functional
CCRF-CEM [16] = experiment: Cytotoxicity against human CCRF-CEM cells assessed as cell death incubated for 72 hrs by MTS assay; type: functional; details: read-out: LC50 (the source's name); method in brief: as §2
CCRF-CEM [17] = experiment: Cytotoxicity against human CCRF-CEM cells assessed as maximum cell growth inhibition incubated for 72 hrs by MTS assay relative to control; type: functional; method in brief: as §1
RL [18] = experiment: Cytotoxicity against deoxynucleotidyl transferase-negative human RL cells assessed as cell death preincubated with adenosine deaminase inhibitor, EHNA for 5 mins followed by compound addition and […]; type: functional, cell-based
MOLT-4 [19] = experiment: Cytotoxicity against human MOLT-4 cells assessed as cell death incubated for 72 hrs by MTS assay; type: functional; details: read-out: LC50 (the source's name); method in brief: as §2
HEL 92.1.7 [20] = experiment: Cytotoxicity against human HEL 92.1.7 cells assessed as cell death incubated for 72 hrs by MTS assay; type: functional; details: read-out: LC50 (the source's name); method in brief: as §2
HL-60 [21] = experiment: Cytotoxicity against human HL-60 cells assessed as maximum cell growth inhibition incubated for 72 hrs by MTS assay relative to control; type: functional; method in brief: as §1
SW-620 [22] = experiment: Cytotoxicity against human SW620 cells assessed as cell death incubated for 72 hrs by MTS assay; type: functional; details: read-out: LC50 (the source's name); method in brief: as §2
BXPC-3 [23] = experiment: Cytotoxicity against human BXPC-3 cells assessed as maximum cell growth inhibition incubated for 72 hrs by MTS assay relative to control; type: functional; method in brief: as §1
Leukemic stem cell = experiment: Cytotoxicity against human leukemic stem cells (Lin-/CD34+/CD38-/CD123+) in myeloid leukemia cell line KG-1a assessed as reduction in LSC population at >1 uM incubated for 72 hrs
[24] = Cytotoxicity against human HS 445 cells assessed as cell death incubated for 72 hrs by MTS assay; type: functional; details: read-out: LC50 (the source's name); method in brief: as §2
SW-620 [25] = experiment: Cytotoxicity against human SW620 cells assessed as maximum cell growth inhibition incubated for 72 hrs by MTS assay relative to control; type: functional; method in brief: as §1
K562 [26] = experiment: Cytotoxicity against human K562 cells assessed as maximum cell growth inhibition incubated for 72 hrs by MTS assay relative to control; type: functional; method in brief: as §1
HT-29 [27] = experiment: Cytotoxicity against human HT-29 cells assessed as cell death incubated for 72 hrs by MTS assay; type: functional; details: read-out: LC50 (the source's name); method in brief: as §2
HL-60 [28] = experiment: Potency index, ratio of 3'-Deoxyadenosine LC50 to test compound LC50 for cytotoxicity against human HL-60 cells assessed as cell death incubated for 72 hrs by MTS assay; type: functional
MIA PaCa-2 = experiment: Cytotoxicity against human MIA PaCa-2 cells assessed as maximum cell growth inhibition incubated for 72 hrs by MTS assay relative to control; type: functional; method in brief: as §1
Z-138 [29] = experiment: Cytotoxicity against human Z138 cells assessed as maximum cell growth inhibition incubated for 72 hrs by MTS assay relative to control; type: functional; method in brief: as §1
HepG2 [30] = experiment: Cytotoxicity against human HepG2 cells assessed as maximum cell growth inhibition incubated for 72 hrs by MTS assay relative to control; type: functional; method in brief: as §1
NCI-H929 [31] = experiment: Cytotoxicity against human NCI-H929 cells assessed as cell death incubated for 72 hrs by MTS assay; type: functional; details: read-out: LC50 (the source's name); method in brief: as §2
Jurkat = experiment: Potency index, ratio of 3'-Deoxyadenosine LC50 to test compound LC50 for cytotoxicity against human Jurkat cells assessed as cell death incubated for 72 hrs by MTS assay; type: functional
[32] = Prodrug conversion in human CCRF-CEM cells assessed as fold increase in 3'-dATP level at 50 uM incubated for 2 hrs by LC-MS/MS analysis relative to 3'-Deoxyadenosine; type: ADME, cell-based
[33] = Prodrug conversion in human RL cells assessed as fold increase in 3'-dATP level at 50 uM incubated for 2 hrs by LC-MS/MS analysis relative to 3'-Deoxyadenosine; type: ADME, cell-based
[34] = Prodrug conversion in human HL-60 cells assessed as fold increase in 3'-dATP level at 50 uM incubated for 2 hrs by LC-MS/MS analysis relative to 3'-Deoxyadenosine; type: ADME, cell-based; details: hl-60, 2 h

Question: For `C[C@@H](NP(=O)(OC[C@@H]1C[C@@H](O)[C@H](n2cnc3c(N)ncnc32)O1)Oc1cccc2ccccc12)C(=O)OCc1ccccc1` (stereo not given in full), which Imax (NCI-H929 [1]) is on record?
Answer: 99%

Question: And the Imax (HEL 92.1.7 [2])?
Answer: 98%

Question: And the CC50 (MV4-11)?
Answer: 1.48 µM

Question: And the CC50 (BXPC-3 [3])?
Answer: 74 µM

Question: What about the Imax (RPMI-8226) of the same compound?
Answer: 102%

Question: And the Imax (MOLT-4 [4])?
Answer: 100%

Question: And the CC50 (Z-138 [5])?
Answer: 6.32 µM

Question: What about the CC50 (MCF7 [6]) of the same compound?
Answer: 1.39 µM

Question: What about the CC50 (K562 [7]) of the same compound?
Answer: 4.93 µM

Question: What about the Imax (HT-29 [8]) of the same compound?
Answer: 98%

Question: And the RatioLC50 (RL [9])?
Answer: 3

Question: What about the CLint [10] of the same compound?
Answer: 20.8 µL/min/1e6 cells

Question: What about the Imax [11] of the same compound?
Answer: 96%

Question: What about the CC50 (THP-1) of the same compound?
Answer: 46.5 µM

Question: What about the Imax (MCF7 [12]) of the same compound?
Answer: 99%

Question: And the Imax (RL [13])?
Answer: 96%

Question: And the CC50 (HepG2 [14])?
Answer: 11.5 µM

Question: And the RatioLC50 (CCRF-CEM [15])?
Answer: 3

Question: And the CC50 (CCRF-CEM [16])?
Answer: 1.17 µM

Question: And the Imax (CCRF-CEM [17])?
Answer: 100%

Question: And the Activity (RL [18])?
Answer: Active

Question: What about the CC50 (MOLT-4 [19]) of the same compound?
Answer: 0.32 µM

Question: What about the CC50 (HEL 92.1.7 [20]) of the same compound?
Answer: 2.94 µM

Question: And the Imax (HL-60 [21])?
Answer: 100%

Question: What about the CC50 (SW-620 [22]) of the same compound?
Answer: 11.4 µM

Question: What about the Imax (BXPC-3 [23]) of the same compound?
Answer: 90%

Question: What about the Activity (Leukemic stem cell) of the same compound?
Answer: inactive

Question: And the CC50 [24]?
Answer: 10.2 µM

Question: And the Imax (SW-620 [25])?
Answer: 93%

Question: And the Imax (K562 [26])?
Answer: 97%

Question: And the CC50 (HT-29 [27])?
Answer: 7.52 µM

Question: What about the RatioLC50 (HL-60 [28]) of the same compound?
Answer: 3

Question: What about the Imax (MIA PaCa-2) of the same compound?
Answer: 98%

Question: What about the Imax (Z-138 [29]) of the same compound?
Answer: 100%

Question: And the Imax (HepG2 [30])?
Answer: 95%

Question: And the CC50 (NCI-H929 [31])?
Answer: 3.38 µM

Question: And the RatioLC50 (Jurkat)?
Answer: 200

Question: And the “fold change (FC)” value [32]?
Answer: 3

Question: What about the “fold change (FC)” value [33] of the same compound?
Answer: 3

Question: And the “fold change (FC)” value [34]?
Answer: 3
